We go through one molecule from article PMC10663723 (RSC Advances, 2023).

Structures are written as SMILES. Converted amounts (≈) assume the structure as drawn.

The term CC50 denotes the concentration giving 50% cytotoxicity. A low value points to greater toxicity to the cells. For orientation: EC50 means the concentration giving half of the maximal effect.

A short description of data set [1]: MTT cell viability assay, HFF cells. The class given is cell-based. As to conditions: human, HFF cells (non-cancer human foreskin fibroblasts). In outline: (§1)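 Cells plated at 10000/well in DMEM with 10% FBS and incubated 20 h at 37 °C, 5% CO2. Test compound (20 mg mL−1 DMSO stock, diluted in medium) was applied at 0.1–100 μg mL−1 for 48 h; 0.5% final DMSO served as vehicle control. MTT (0.5 mg mL−1) was added for 4 h at 37 °C in the dark, formazan was dissolved in DMSO, and absorbance was read at 570 nm.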
For orientation: Tetrazolium assays rely on reduction of a dye to a coloured formazan, in cell work by metabolically active cells.

In data set [2] the test system is triple-negative breast cancer cells (MDA-MB-231). The experiment in a line: MTT cell viability assay, MDA-MB-231 cells. The class given is cell-based, human. Conditions: CC50 HFF / EC50 MDA-MB-231. A digest of the protocol:
as §1

The next data set deals with lung cancer cells (A549). The experiment in a line: MTT cell viability assay, A549 cells. The class given is cell-based, human. In outline: as §1
The subject of data set [3] is cervical cancer cells (HeLa). The experiment in a line: MTT cell viability assay, HeLa cells. The class given is cell-based. Conditions: Homo sapiens, 48 h, read-out: EC50, HeLa. A digest of the protocol: as §1

In the case of `COc1cccc2c1C(=O)c1c(O)c3c(c(O)c1C2=O)C[C@@](O)(C(=O)CO)C[C@@H]3O[C@H]1C[C@H](N)[C@H](O)[C@H](C)O1` [doxorubicin], the CC50 at 48 h in data set [1] is 8.96 µg/mL (≈ 16.5 µM). In addition, the “SI (selectivity index) MDA-MB-231 with respect to HFF cells” value in data set [2] is 2.73. Besides, the “SI (selectivity index) A549 with respect to HFF cells” value with lung cancer cells (A549) (CC50 HFF / EC50 A549) is 2.83. Moreover, the EC50 worked out at 2.68 µg/mL (≈ 4.93 µM) in the data set on lung cancer cells (A549) (Homo sapiens, A549, 48 h, read-out: EC50, A549) and 1.69 µg/mL (≈ 3.11 µM) in data set [3].
